Published values of several laboratories.
Target: TGF-beta receptor type-2 (TGFBR2, Homo sapiens, UniProt P37173)

Structure (SMILES)	read-out	method	concentration	remaining binding [%]
CN(CCCC(F)(F)F)c1nccc(-c2cnn3ncccc23)n1	binding	–	1 µM	73
O=C(c1ccc(Nc2ncc(Cl)c(-c3cc4ccccc4s3)n2)cc1)N1CCC(N2CCCC2)CC1	binding	competition with immobilised ligand	1 µM	84
COc1cccc(CNC(=O)c2nc3scc(COCc4ccc(C(=O)O)cc4)c3c(=O)[nH]2)c1	cell-free assay	competition with immobilised ligand	1 µM	97
N[C@H]1CCN(c2nccc(-c3cnn4ncccc34)n2)C1	binding	–	1 µM	86
COc1cc(-c2cn(C3CCc4c(F)cccc4N(CC(F)(F)F)C3=O)nn2)ccc1-n1cnc(C)c1 (stereo not drawn)	cell-free assay	competition with immobilised ligand	1 µM	100
O=C(Nc1c[nH]nc1C(=O)NC1CCNCC1)c1cc(F)cc(F)c1	binding	competition with immobilised ligand	1 µM	90
O=C1CCc2cc(Nc3cc(OC4CCOCC4)c([N+](=O)[O-])cc3Cl)ccc2N1	cell-free assay	competition with immobilised ligand	1 µM	98
C[C@@H]1CCN(c2nccc(-c3cnn4ncccc34)n2)C1	binding	–	1 µM	100
COc1cnc(Nc2cccc(S(N)(=O)=O)c2)nc1N1CCN(c2ccccc2)C(=O)C1	binding	competition with immobilised ligand	1 µM	100
C[C@@H](c1ccc(-n2cnc3c(N)ncnc32)cc1)N1CCc2nn(C)c(Cc3ccccc3)c2C1=O	binding	competition with immobilised ligand	0.1 µM	84
CC1CCCN1c1nccc(-c2cnn3ncccc23)n1 (stereo not drawn)	binding	–	1 µM	100
FC(F)(F)Oc1cccc(-c2cnc3ccc(-c4ccncc4)nn23)c1	cell-free assay	competition with immobilised ligand	5 µM	66
O=C(N[C@H]1CCCCC/C=C\C2C[C@@]2(C(=O)O)NC(=O)[C@@H]2C[C@@H](Oc3ccncc3)CN2C1=O)OC1CCCC1 (stereo partly drawn)	cell-free assay	competition with immobilised ligand	1 µM	85
F[C@@H]1CCN(c2nccc(-c3cnn4ncccc34)n2)C1	binding	–	1 µM	100
CC1=C(C#N)[C@@H](c2ccc3[nH]nc(C)c3c2)C(C#N)=C(c2ccc(Cl)cc2)N1	cell-free assay	competition with immobilised ligand	1 µM	74.6
CN(C)c1nccc(-c2cnn3ncccc23)n1	binding	–	1 µM	73
CCN1CCN(Cc2ccc(C(=O)Nc3ccc(C)c(Oc4ccc5c(c4)CC(=O)N5)c3)cc2C(F)(F)F)CC1	binding	competition with immobilised ligand	1 µM	100
O=C(c1ccc(Nc2nccc(-c3cc4ccccc4s3)n2)cc1)N1CCC(N2CCCC2)CC1	binding	competition with immobilised ligand	1 µM	88
c1cncc(-c2cccc(Nc3nccc(NC4CCCCC4)n3)c2)c1	binding	competition with immobilised ligand	10 µM	30
Cc1cnc(Nc2ccc(C(=O)N3CCC(N4CCCC4)CC3)cc2)nc1-c1cc2ccccc2s1	binding	competition with immobilised ligand	1 µM	61
CC1=C(C#N)C(c2ccc3c(c2)c(NC(=O)c2ccccc2C)nn3C)C(C#N)=C(C)N1	cell-free assay	competition with immobilised ligand	1 µM	99
